Residues, ends and D or L forms follow the SMILES beside them. *: point of attachment. X1 = CC(=O)O[C@@]12CO[C@@H]1C[C@H](O)[C@@]1(C)C(=O)[C@H](O)C3=C(C)[C@@H](OC(=O)[C@H](OC(=O)OCc4ccc(N*)cc4)[C@@H](NC(=O)OC(C)(C)C)c4ccccc4)C[C@@](O)([C@@H](OC(=O)c4ccccc4)[C@H]21)C3(C)C
Legend:
[1] = Toxicity in BALB/c nude mouse xenografted with human HCT-116 cells assessed as reduction in body weight at 23.4 mg/kg, ip administered once for every 7 days for 14 days relative to control; type: organism-based; parameters: scale not given: the % may be the effect or the level left; conditions: in vivo, 336 h, time 14 day
Summary of the method: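 HCT116 s.c. xenografts in male BALB/c nude mice, n = 6 per group. Dosing was ip once every 7 days for 2 weeks in DMSO/castor oil/ethanol/saline; vehicle controls got solvent. Body weight recorded every other day or every three days. Weight loss taken at day 14. Mean ± SD.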

HEK293 = test: Cytotoxicity against HEK293 cells assessed as reduction in cell viability after 48 hrs by MTT assay; type: cell-based; conditions: Homo sapiens, HEK293, 48 h
Summary of the method: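 Cells seeded at 5000/well and precultured 1 day. HCT116 grown in McCoy's 5A + 10% FBS; SW620 and HEK293 in DMEM + 10% FBS; CCD18Co in DMEM + 15% FBS. Compounds from 0.1 M DMSO stocks were tested at 10^-10 to 10^-4 mol/L in sixplicate: HCT116 and HEK293 for 48 h, SW620 and CCD18Co for 72 h, at 37 °C, 5% CO2. MTT (5 mg/mL) added for 4 h, then A570 read; IC50 estimated.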

SW-620 = test: Potency index, ratio of 4FDT IC50 to test compound IC50 for Cytotoxicity against human SW-620 cells; type: functional
HCT-116 [2] = test: Antitumour activity against human HCT-116 cells xenografted in ip dosed BALB/c nude mouse assessed as tumour growth inhibition administered once for every 7 days for 14 days; type: functional, organism-based; conditions: time 14.0 day
Summary of the method: (§1)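 Male BALB/c nude mice received s.c. HCT116 cells (2 × 10^6 in 0.2 mL PBS). Once tumours reached 100-200 mm3, mice were randomized into groups of six. Dosing was ip, 0.1 mL/10 g, once every 7 days, in DMSO 0.5%/castor oil 5%/ethanol 5%/saline 89.5%; vehicle controls got solvent. Caliper volume V = L×W²×0.52 read every 2-3 days. Tumours excised and weighed on day 14.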

HCT-116 [3] = test: Antitumour activity against human HCT-116 cells xenografted in BALB/c nude mouse assessed as tumour growth inhibition at 11.7 mg/kg, ip administered once for every 7 days for 14 days relative to control; type: functional; conditions: HCT-116, ip, 336 h, time 14 day, read-out: TGI; summary of the method: as §1
[4] = Toxicity in BALB/c nude mouse xenografted with human HCT-116 cells assessed as reduction in body weight at 5.85 mg/kg, ip administered once for every 7 days for 14 days relative to control; type: organism-based; parameters: scale not given: the % may be the effect or the level left; conditions: in vivo, 336 h, time 14 day
Summary of the method: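 HCT116 cells (2 × 10^6 in 0.2 mL PBS) inoculated subcutaneously into male BALB/c nude mice; at mean tumor volume 100-200 mm3, randomized, six mice per group. Dosed intraperitoneally once every 7 days in DMSO (0.5%)/castor oil (5%)/ethanol (5%)/saline (89.5%), 0.1 mL per 10 g; vehicle controls received solvent. Body weight monitored every other day or three days; mice weighed on day 14.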

[5] = Toxicity in BALB/c nude mouse xenografted with human HCT-116 cells assessed as concentrated nucleus in liver at 11.73 mg/kg, ip administered once for every 7 days for 14 days by H and E staining based assay; type: organism-based; conditions: in vivo, 336 h, time 14 day
Summary of the method: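 At the end of the 14-day ip xenograft study (HCT116, BALB/c nude), heart and liver were collected from vehicle and molar-equivalent dose groups. Tissues fixed in 10% formalin in PBS and stained with H&E. Liver examined at 400×, heart at 100×.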

[6] = AUC (0 to t) in Sprague-Dawley rat at 5 mg/kg, iv measured up to 72 hrs by LC-MS/MS analysis; type: ADME, organism-based; parameters: route intravenous, dose 5 mg/kg, time <=72; conditions: in vivo
Summary of the method: (§2)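 Male SD rats (180-200 g), fasted 12 h with free water, n = 3 per group. Single tail-vein dose of 5 mg/kg in 0.5% DMSO/5% castor oil/5% ethanol/89.5% saline. Retro-orbital blood drawn 0.083-72 h with heparin. Plasma protein-precipitated with methanol containing paclitaxel internal standard, then analysed by LC-MS/MS. Parameters from non-compartmental analysis, mean ± SD. For the DTX group, parameters were calculated after converting dose to the molar equivalent of the prodrug.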

[7] = AUC (0 to infinity) in Sprague-Dawley rat at 5 mg/kg, iv measured up to 72 hrs by LC-MS/MS analysis; type: ADME, organism-based; parameters: route intravenous, dose 5 mg/kg, time <=72; conditions: Sprague-Dawley, in vivo; summary of the method: as §2
[8] = MRT (0 to infinity) in Sprague-Dawley rat at 5 mg/kg, iv measured up to 72 hrs by LC-MS/MS analysis; type: ADME, organism-based; conditions: in vivo; summary of the method: as §2
[9] = Half life in Sprague-Dawley rat at 5 mg/kg, iv measured up to 72 hrs by LC-MS/MS analysis; type: ADME, organism-based; conditions: in vivo; summary of the method: as §2
[10] = Apparent clearance in Sprague-Dawley rat at 5 mg/kg, iv measured up to 72 hrs by LC-MS/MS analysis; type: ADME, organism-based; conditions: Sprague-Dawley, in vivo, read-out: CL(app) (converted); summary of the method: as §2
[11] = AUC (0 to t) in Sprague-Dawley rat assessed as docetaxel level at 5 mg/kg, iv measured up to 72 hrs by LC-MS/MS analysis; type: ADME, organism-based; parameters: route intravenous, dose 5 mg/kg, time <=72; conditions: in vivo; summary of the method: as §2
[12] = AUC (0 to infinity) in Sprague-Dawley rat assessed as docetaxel level at 5 mg/kg, iv measured up to 72 hrs by LC-MS/MS analysis; type: ADME, organism-based; parameters: route intravenous, dose 5 mg/kg, time <=72; conditions: in vivo; summary of the method: as §2
[13] = Half life in Sprague-Dawley rat assessed as docetaxel level at 5 mg/kg, iv measured up to 72 hrs by LC-MS/MS analysis; type: ADME, organism-based; conditions: in vivo; summary of the method: as §2

CC[C@H](C)[C@H](NC(=O)CNC(=O)[C@H](CCC(N)=O)NC(=O)[C@@H]1CCCN1C(=O)CNC(C)=O)C(=O)N[C@@H](C)C(=O)N[C@@H](CCSC)C(=O)N[C@@H](CCC(N)=O)C(=O)N[C@@H](CC(C)C)C(=O)Nc1ccc(COC(=O)O[C@@H](C(=O)O[C@H]2C[C@@]3(O)[C@@H](OC(=O)c4ccccc4)[C@@H]4[C@]5(OC(C)=O)CO[C@@H]5C[C@H](O)[C@@]4(C)C(=O)[C@H](O)C(=C2C)C3(C)C)[C@@H](NC(=O)OC(C)(C)C)c2ccccc2)cc1 (Ac-GPQGIAMQL-X1)
Activity [1]: 12.2% | IC50 (HEK293): 137 µM | Ratio IC50 (SW-620): 9 | TGI (HCT-116 [2]): Dose-dependent effect | inhibition in vivo at 11.7 mg/kg (HCT-116 [3]): 46.3% | Activity [4]: 4.9% | Activity [5]: Non-Toxic | AUC(0-t) at 72 h [6]: 9070 ng·h/mL | AUC(0-inf) [7]: 9240 ng·h/mL | MRT inf [8]: 11.6 h | half-life [9]: 12.8 h | clearance [10]: 9.33 mL/min/kg | AUCt [11]: 247 ng·h/mL | AUC [12]: 299 ng·h/mL | t1/2 [13]: 7.03 h
